Source: ChEMBL document CHEMBL4513216, “Probing the Open Global Health Chemical Diversity Library for Multistage-Active Starting Points for Next-Generation Antimalarials” (ACS Infect Dis, 2020)

Assay: Toxicity liver stage against HepG2, at 10uM
Type: cell-based
Set-up: test concentration 10 uM, cell line HepG2-A16-CD81EGFP
Settings: human, HepG2-A16-CD81EGFP cells; read-out: INHIBITION
In short: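 Uninfected HepG2-A16-CD81EGFP cells, 3 × 10^3 per well, 1536-well, plated on prespotted compound at 10 μM final, parasite-free screening media added to match infected plates; puromycin 10 μM positive, DMSO 0.5% negative; run in parallel with 48 h PbLuc assay at 37 °C, 5% CO2; viability by CellTiter-Glo luminescence, normalized to controls.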

SMILES	cytotoxicity at 10 µM [%]
Cc1ccc(F)cc1NC(=O)NCC(C)N1CCOCC1 (stereo not given)	2.6
CN(C)c1nc2sc(C(=O)N3CCN(C(=O)OC(C)(C)C)CC3)cc2s1	1.71
Cc1ccc(S(=O)(=O)Cc2noc([C@@H]3C[C@@H](O)CN3)n2)cc1	-5.78
CS(=O)(=O)c1ccc(CNC[C@H]2COCc3nc4ccccc4n32)cc1	-1.28
Cn1ccnc1CN1C[C@H]2CN(S(C)(=O)=O)CCN2C1=O	-6.04
O=C(O)C1CCN(c2nc3c(-c4ccccc4F)csc3c(=O)[nH]2)CC1	-10
CN(C)C1COC2(CCN(C(=O)c3cccnc3)CC2)C1 (stereo not given)	3.53
Cc1ccc(C(=O)N2CCO[C@H]3[C@H](OCCN(C)C)CC[C@@H]32)cn1	4.85
O=C(CCn1ccc2ccc(Cl)cc21)NCc1ccc(C(=O)O)cc1	-0.411
CCCc1nnsc1C(=O)NCC1CCN(c2ccccn2)CC1	-16.7
COCC1c2nnn(CC3CC3)c2CCN1C(=O)Cc1cccs1 (stereo not given)	-15.8
CNc1cc(CCNC(=O)C2CCCC2)nc(-c2ccccn2)n1	1.76
Cc1nnc(N2CCOC(C)(C(=O)N(C)C)C2)c2ccccc12 (stereo not given)	10.4
Cn1cnc2ccc(NC(=O)CC3CCN(S(C)(=O)=O)CC3)cc21	22.6
Cn1cc(Cl)c(C(=O)N2CCc3nc4sccc4c(=O)n3CC2)n1	-3.04
COCCN1CCN(Cc2cnc(C)nc2)CC1	-22.8
Cc1nn(C)c(C)c1CN1CCCC1c1nccc(CN(C)C)n1 (stereo not given)	-28.1
O=C(c1cccnc1)N1CCCC(Cc2nccs2)C1 (stereo not given)	-2.86
CS(=O)(=O)NC(c1ccccc1)c1ccc2c(c1)CCCO2 (stereo not given)	0.682
O=c1[nH]c(C2CCOC2)nc2ccc(Cl)cc12 (stereo not given)	-12
CC(C)c1nc(CN2CCN(C(=O)OC(C)(C)C)C(C)C2)no1 (stereo not given)	1.62
CCSc1cc(C(=O)NC(C)c2cccc(N3CCOC3=O)c2)ccn1 (stereo not given)	24.1
CC(C)COC(=O)N1CCCN(C(C)c2nc(C(C)C)no2)CC1 (stereo not given)	6.85
Cc1nc2n(n1)CC(NCc1ccccc1OCC(=O)N(C)C)CC2 (stereo not given)	7.61
COc1cc(CSc2nnc(C)n2CC(N)=O)ccc1SC	-7.91
O=C(Nc1cccs1)N(CCO)CCOCC(F)(F)F	3.84
CC(NC(=O)Nc1ccc(OC2CCCC2)cc1)c1nc[nH]n1 (stereo not given)	-5.42
CNS(=O)(=O)c1cccc(C(C)NCc2ccccc2OC)c1 (stereo not given)	-2.59

SMILES	cytotoxicity at 10 µM [%]
Cc1nc(C)c(CNCc2nnc3n2CCCC3C(F)(F)F)s1 (stereo not given)	3.28
Cc1cncc(NCC(O)c2ccco2)n1 (stereo not given)	5.58
CSCC(=O)Nc1cccc(Oc2ccccn2)c1	-6.1
CNC(=O)CN1CCN(C(=O)Nc2ccc(Cl)cc2F)CC1	1.41
Cc1cccc(NC(=O)c2sc(C)nc2C)n1	5.52
COc1cccc2[nH]cc(CCNC(=O)N3CCOCC3C3CC3)c12 (stereo not given)	12.1
CC(Nc1ccn(Cc2ccccn2)n1)C(=O)NC(C)(C)C (stereo not given)	-2.08
O=C(CS(=O)(=O)C1CCCC1)NC1CCCc2cc(OC(F)F)ccc21 (stereo not given)	4.84
Cc1nccn1CCCNc1ccc(Cl)c(C#N)n1	-7.62
COCC(C)NC(=O)CN1CCCC1 (stereo not given)	-7.42
COc1ccc(C(NCc2cccc(C#N)c2)C(C)C)cc1 (stereo not given)	17
Cc1ccc(N2CCCC(N3CCC4(CC3)OCCO4)C2=O)cc1 (stereo not given)	6.7
Cc1n[nH]cc1CNC1(c2ccc(Br)cc2)CC1	13.9
O=C(NCC1(O)CCSC1)c1cccc(-n2cccn2)c1 (stereo not given)	-3.5
COc1cccc(NC(=O)CNc2ccc(C(=O)N(C)C)c(Cl)c2)c1	6.91
Cc1ccc(NC(=O)N(C)CC(O)COCCOC(C)C)c(Br)c1 (stereo not given)	11.2
CC1CN(c2ccc(C#N)cn2)CCN1c1ccc2nncn2n1 (stereo not given)	1.42
O=C(NCC(O)C1CC1)Nc1cnn(Cc2ccccc2)c1 (stereo not given)	4.85
Cc1cccn2cc(C[S+]([O-])Cc3noc(C(C)C)n3)nc12 (stereo not given)	6.13
CCCc1nc(CNc2ccc(F)c(F)c2)no1	8.93
Cc1cc(S(=O)(=O)Nc2cccc(-n3cccc3)c2)sc1C(=O)O	-2.23
CNC(=O)CS(=O)(=O)Cc1coc(-c2ccc(F)cc2)n1	-9.44
Cc1cc(-c2nnn(CCC(N)=O)n2)ccc1F	-8.71
Cc1noc(C(C)C)c1C(=O)N1CCOCC1CC(=O)c1ccco1 (stereo not given)	2.09
O=C(CN1CCCC1Cn1cncn1)Nc1cccnc1 (stereo not given)	-14.6
Cc1cccc(CNCc2c(C)nn(C)c2N2CCOCC2)n1	-10.9
CCc1ccc(C(=O)Nc2ccc(CC3CC(=O)NC3=O)cc2)cc1 (stereo not given)	-13.5
